The test system of assay [1] is MDA-MB-231. The assay can be described thus: Cytotoxicity against human MDA-MB-231 cells at 30 uM by MTS assay. The assay is classed as functional, cell-based.
The subject of assay [2] is HCT-116. The assay can be described thus: Cytotoxicity against human HCT116 cells by MTS assay. The assay is classed as functional, cell-based. An outline of the steps:
(§1)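 MTS read-out (CellTiter 96 AQueous One) of proliferation in A549 or HCT-116 cells grown in DMEM with 10% FBS at 37 °C, 5% CO2. Taxol-resistant A549 cells were exposed for 72 h. Compounds were screened at 30 μM versus vehicle, with ≥50% inhibition counted active. Actives were then tested over a concentration range for IC50. Triplicate wells, three independent experiments, mean ± SD.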

Assay [3] deals with HCT-116. The assay can be described thus: Cytotoxicity against human HCT116 cells at 30 uM by MTS assay relative to control. It counts as functional. An outline of the steps: as §1
The test system of assay [4] is A549. The assay can be described thus: Cytotoxicity against human A549 cells at 30 uM by MTS assay relative to control. The assay is classed as functional. An outline of the steps: as §1
The subject of assay [5] is A549. The assay can be described thus: Cytotoxicity against human A549 cells by MTS assay. It counts as functional, cell-based. An outline of the steps:
as §1

The test system of assay [6] is HT-29. The assay can be described thus: Cytotoxicity against human HT-29 cells at 30 uM by MTS assay. It counts as functional, cell-based.
The test system of assay [7] is HeLa. The assay can be described thus: Cytotoxicity against human HeLa cells at 30 uM by MTS assay. The assay is classed as functional, cell-based.
The subject of assay [8] is MCF7. The assay can be described thus: Cytotoxicity against human MCF7 cells at 30 uM by MTS assay. It counts as functional, cell-based.
The species entered for assay [9] is Sus scrofa. The assay can be described thus: Binding affinity to porcine tubulin after overnight incubation by streptavidin pull down assay. An outline of the steps:
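Purified porcine neuronal tubulin incubated with biotin, biotinylated probe or control probe in NETN buffer at 4 °C. Streptavidin Dynabeads 1 h at 4 °C, six washes, then SDS-PAGE and α-tubulin immunoblot.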

Assay [10] deals with A549. The assay can be described thus: Binding affinity to tubulin alpha in human A549 cells immunoblot based based pull down assay. It counts as cell-based. The method, boiled down: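 A549 lysate in NETN buffer incubated with biotin, biotinylated probe or control probe at 4 °C, then streptavidin Dynabeads 1 h at 4 °C. Beads washed six times, bound proteins run on SDS-PAGE and immunoblotted for α-tubulin.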

The test system of assay [11] is A549. The assay can be described thus: Cell cycle arrest in human A549 cells assessed as accumulation at G0/G1 phase at cytotoxic IC50 after 24 hrs by propidium iodide staining based flow cytometry (reference value: 46.39 +/- 1.75%). It counts as functional.
Assay [12] relates to A549. The assay can be described thus: Cell cycle arrest in human A549 cells assessed as accumulation at S phase at cytotoxic IC50 after 24 hrs by propidium iodide staining based flow cytometry (reference value: 32.37 +/- 1.23%). It counts as functional.
The test system of assay [13] is A549. The assay can be described thus: Cell cycle arrest in human A549 cells assessed as accumulation at G2/M phase at cytotoxic IC50 after 24 hrs by propidium iodide staining based flow cytometry (reference value: 20.95 +/- 0.8%). The assay is classed as functional.

Calls of active or inactive are those of the source. The rule behind the calls is not given here.

On to `Cc1cc2c(=O)[nH]c(CSC(=S)NCc3ccc(Cl)cc3Cl)nc2s1`, for which the outcome in [1], in assay [6], in [7] and in assay [8] was inactive. Further, the 50% inhibitory concentration (IC50) is more than 30 µM in [2] and 29.5 µM in assay [5]. The Activity entry in assay [3] and in assay [4] was “>=50%” throughout.
As to `Cc1ccc(CNC(=S)SCc2nc3sc(C)cc3c(=O)[nH]2)cc1`, the result in [1], in assay [6], in assay [7] and in assay [8] was inactive. Also, the IC50 in assay [2] was determined as 28 µM; in assay [5], 26.5 µM. The Activity entry in assay [3] and in [4] was “>=50%” in each case.
For `COc1ccccc1CNC(=S)SCc1nc2sc(C)cc2c(=O)[nH]1`, the outcome in assay [1], in assay [6], in [7] and in [8] was inactive. Also, the IC50 in assay [2] is 18.1 µM; in [5], 7.01 µM. Moreover, the Activity result in assay [3] and in [4] was “>=50%” each time.
With `Cc1cc2c(=O)[nH]c(CSC(=S)NCc3ccc(F)cc3)nc2s1`, the outcome in assay [1], in [6], in assay [7] and in [8] was inactive. Also, the IC50 in assay [2] turned out to be 28.7 µM; in assay [5], 18.9 µM. Also, the Activity entry in assay [3] and in assay [4] was “>=50%” each time.
`Cc1cc2c(=O)[nH]c(CSC(=S)NCc3ccccc3)nc2s1`: the outcome in assay [1], in [6], in [7] and in [8] was inactive. Also, the IC50 was more than 30 µM in assay [2] and 29.5 µM in [5]. Further, the Activity entry in assay [3] and in assay [4] was “>=50%” each time.
As for `Cc1cc2c(=O)[nH]c(CSC(=S)NCc3ccncc3)nc2s1`, the result in assay [1], in assay [6], in assay [7] and in assay [8] was inactive. The IC50 in [2] amounted to 14.1 µM; in [5], 7.43 µM. The Activity result in [3] and in assay [4] was “>=50%” throughout.
Turning to `Cc1cc2c(=O)[nH]c(CSC(=S)NCc3ccc(F)cc3F)nc2s1`, the outcome in [1], in assay [6], in [7] and in assay [8] was inactive. In addition, the IC50 in assay [2] was more than 30 µM; in assay [5], 16.2 µM. The Activity entry in assay [3] and in assay [4] was “>=50%” throughout.
Turning to `Cc1cc2c(=O)[nH]c(CSC(=S)NCc3ccc(Cl)cc3)nc2s1`, the result in [1], in [6], in assay [7] and in assay [8] was inactive. The IC50 in [2] came to 25.1 µM; in assay [5], 11.3 µM. Besides, the Activity result in assay [3] and in assay [4] was “>=50%” in each case.
For the compound `O=C(O)CCCC[C@@H]1SC[C@@H]2NC(=O)N[C@@H]21`, the result in assay [9] and in [10] was inactive.
`COc1ccc(CNC(=S)SCc2nc3sc(C)cc3c(=O)[nH]2)c(OC)c1`: the outcome in assay [1], in assay [6], in assay [7] and in [8] was inactive. The IC50 in assay [2] and in [5] was more than 30 µM throughout. The Activity result in [3] and in [4] was “>=50%” throughout.
For the compound `COc1cc(CNC(=S)SCc2nc3sc(C)cc3c(=O)[nH]2)cc(OC)c1OC`, the outcome in [1], in assay [6], in [7] and in assay [8] was inactive. Further, the IC50 in assay [2] was 14.9 µM; in assay [5], 7.89 µM. For the same compound, the Activity result in [3] and in [4] was “>=50%” in each case.
Regarding `Cc1cc2c(=O)[nH]c(CSC(=S)NCc3ccc(Br)cc3)nc2s1`, the result in assay [1], in [6], in assay [7] and in [8] was inactive. Besides, the IC50 turned out to be 28.7 µM in assay [2] and 21.9 µM in assay [5]. The Activity result in assay [3] and in [4] was “>=50%” in each case.
On to `Cc1cc2c(=O)[nH]c(CSC(=S)NCc3cccs3)nc2s1`, for which the outcome in assay [1], in assay [6], in assay [7] and in assay [8] was inactive. The IC50 in assay [2] is 27.8 µM; in assay [5] it was 23 µM. For the same compound, the Activity result in assay [3] and in assay [4] was “>=50%” in each case.
Consider `O=c1[nH]cc(F)c(=O)[nH]1` [FLUOROURACIL], for which the Activity in assay [11] stood at 29.61%; in [12], 59.27%; in assay [13], 8.9%.
On to `Cc1cc2c(=O)[nH]c(CSC(=S)NCc3ccco3)nc2s1`, for which the outcome in assay [1], in assay [6], in assay [7] and in [8] was inactive. For the same compound, the half-maximal inhibitory concentration (IC50) was 29.8 µM in [2] and more than 30 µM in [5]. Moreover, the Activity entry in assay [3] and in assay [4] was “>=50%” in each case.
As for `Cc1cc2c(=O)[nH]c(CSC(=S)NCc3ccc([N+](=O)[O-])cc3)nc2s1`, the result in [1], in [6], in assay [7] and in assay [8] was inactive. Moreover, the IC50 was 20.2 µM in assay [2] and 12.3 µM in assay [5]. For the same compound, the Activity result in assay [3] and in assay [4] was “>=50%” each time.
For the compound `Cc1cc2c(=O)[nH]c(CSC(=S)NCc3ccc4c(c3)OCO4)nc2s1`, the outcome in assay [1], in [6], in assay [7] and in [8] was inactive. For the same compound, the IC50 in [2] worked out at 24.6 µM; in assay [5], 14 µM. Also, the Activity result in assay [3] and in [4] was “>=50%” throughout.
Regarding `Cc1cc2c(=O)[nH]c(CSC(=S)NCc3cccnc3)nc2s1`, the outcome in [1], in [6], in [7] and in assay [8] was inactive. Moreover, the IC50 in assay [2] was found to be 9.3 µM; in assay [5] it was 5.79 µM. Further, the Activity result in [3] and in assay [4] was “>=50%” in each case.
`Cc1cc2c(=O)[nH]c(CN(CCCNC(=O)CCCC[C@@H]3SC[C@@H]4NC(=O)N[C@@H]43)Cc3ccc(C#N)cc3)nc2s1`: the outcome in assay [9] and in assay [10] was inactive.
Turning to `Cc1cc2c(=O)[nH]c(CSC(=S)NCc3ccccc3F)nc2s1`, the outcome in [1], in assay [6], in assay [7] and in assay [8] was inactive. For the same compound, the IC50 in assay [2] is 29.7 µM; in assay [5] it was more than 30 µM. For the same compound, the Activity entry in assay [3] and in assay [4] was “>=50%” in each case.
As to `COc1ccc(CNC(=S)SCc2nc3sc(C)cc3c(=O)[nH]2)cc1`, the result in assay [1], in assay [6], in assay [7] and in [8] was inactive. The IC50 in assay [2] stood at 24.5 µM; in assay [5], 29.1 µM. Moreover, the Activity result in assay [3] and in assay [4] was “>=50%” in each case.
Regarding `Cc1cc2c(=O)[nH]c(CNC(=S)SCc3ccc(Cl)cc3)nc2s1`, the outcome in [1], in [3], in assay [4], in assay [6], in assay [7] and in assay [8] was inactive.

Values taken from ChEMBL document CHEMBL4152279, “Synthesis, cytotoxic evaluation and target identification of thieno[2,3-d]pyrimidine derivatives with a dithiocarbamate side chain at C2 position” (Eur J Med Chem, 2018).
